Data taken from ChEMBL document CHEMBL1139755, “Synthesis and in vitro antibacterial activity of novel methylamino piperidinyl oxazolidinones” (2007).
Values after ≈ are worked out from the molar mass of the structure shown.

How the values were obtained:
Bacillus subtilis = assay: Antibacterial activity against Bacillus subtilis ATCC 6633 by broth microdilution method; format: functional
Method in brief: (§1)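 Endpoint is the minimum inhibitory concentration, determined by broth microdilution against a panel of susceptible Gram-positive strains. Values are reported as a range spanning two concentrations (for example 8–16). Values above the top concentration tested are given as >16.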

[1] = test system: Staphylococcus epidermidis; assay: Antibacterial activity against Staphylococcus epidermidis ATCC 12228 by broth microdilution method; format: functional; method in brief: as §1
Enterococcus faecalis [2] = assay: Antibacterial activity against Enterococcus faecalis ATCC 29212 by broth microdilution method; format: functional; method in brief: as §1
Enterococcus faecalis [3] = assay: Antibacterial activity against Enterococcus faecalis ATCC 14506 by broth microdilution method; format: functional; method in brief: as §1
Staphylococcus aureus [4] = assay: Antibacterial activity against Staphylococcus aureus ATCC 33591 by broth microdilution method; format: functional; method in brief: as §1
Staphylococcus aureus [5] = assay: Antibacterial activity against Staphylococcus aureus ATCC 29213 by broth microdilution method; format: functional; method in brief: as §1
Staphylococcus aureus [6] = assay: Antibacterial activity against Staphylococcus aureus ATCC 33592 by broth microdilution method; format: functional; method in brief: as §1
Enterococcus faecalis [7] = assay: Antibacterial activity against multidrug resistant Enterococcus faecalis ATCC 700802 by broth microdilution method; format: functional
Enterococcus faecium = assay: Antibacterial activity against vancomycin-resistant Enterococcus faecium ATCC 700221 by broth microdilution method; format: functional
Staphylococcus aureus [8] = assay: Antibacterial activity against Staphylococcus aureus ATCC 25923 by broth microdilution method; format: functional; method in brief: as §1
Staphylococcus aureus [9] = assay: Antibacterial activity against linezolid-resistant Staphylococcus aureus NRS 119 by broth microdilution method; format: functional
Method in brief: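 Linezolid-resistant S. aureus strain obtained from NARSA; minimum inhibitory concentration found by broth microdilution and reported as a concentration range.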

Staphylococcus aureus [10] = assay: Antibacterial activity against methicillin-resistant Staphylococcus aureus ATCC 700699 by broth microdilution method; format: functional
Streptococcus pneumoniae = assay: Antibacterial activity against multidrug-resistant Streptococcus pneumoniae ATCC 700904 by broth microdilution method; format: functional
[11] = test system: Staphylococcus epidermidis; assay: Antibacterial activity against Staphylococcus epidermidis ATCC 155 by broth microdilution method; format: functional; method in brief: as §1
Streptococcus pyogenes = assay: Antibacterial activity against Streptococcus pyogenes ATCC 14289 by broth microdilution method

| Compound | MIC (Bacillus subtilis) | MIC [1] | MIC (Enterococcus faecalis [2]) | MIC (Enterococcus faecalis [3]) | MIC (Staphylococcus aureus [4]) | MIC (Staphylococcus aureus [5]) | MIC (Staphylococcus aureus [6]) | MIC (Enterococcus faecalis [7]) | MIC (Enterococcus faecium) | MIC (Staphylococcus aureus [8]) | MIC (Staphylococcus aureus [9]) | MIC (Staphylococcus aureus [10]) | MIC (Streptococcus pneumoniae) | MIC [11] | MIC (Streptococcus pyogenes) |
| --- | --- | --- | --- | --- | --- | --- | --- | --- | --- | --- | --- | --- | --- | --- | --- |
| CC(=O)NC[C@H]1CN(c2ccc(N(C)C3CCN(C(=O)/C=C/c4ccc5c(c4)OCO5)CC3)c(F)c2)C(=O)O1 | 2 µg/mL (≈ 3.71 µM) | 8 µg/mL (≈ 14.9 µM) | 8 µg/mL (≈ 14.9 µM) | > 16 µg/mL | 8 µg/mL (≈ 14.9 µM) | > 16 µg/mL | > 16 µg/mL | > 16 µg/mL | > 16 µg/mL | > 16 µg/mL | > 16 µg/mL | > 16 µg/mL | > 16 µg/mL | > 16 µg/mL | > 16 µg/mL |
| CC(=O)NC[C@H]1CN(c2ccc(N(C)C3CCNCC3)c(F)c2)C(=O)O1 | > 16 µg/mL | > 16 µg/mL | > 16 µg/mL | > 16 µg/mL | > 16 µg/mL | > 16 µg/mL | > 16 µg/mL | > 16 µg/mL | > 16 µg/mL | > 16 µg/mL | > 16 µg/mL | > 16 µg/mL | > 16 µg/mL | > 16 µg/mL | > 16 µg/mL |
| CC(=O)NC[C@H]1CN(c2ccc(N(C)C3CCN(C(=O)/C=C/c4ccco4)CC3)c(F)c2)C(=O)O1 | 2 µg/mL (≈ 4.13 µM) | > 16 µg/mL | > 16 µg/mL | > 16 µg/mL | > 16 µg/mL | > 16 µg/mL | > 16 µg/mL | > 16 µg/mL | 8 µg/mL (≈ 16.5 µM) | > 16 µg/mL | > 16 µg/mL | 8 µg/mL (≈ 16.5 µM) | > 16 µg/mL | > 16 µg/mL | > 16 µg/mL |
| CC(=O)NC[C@H]1CN(c2ccc(N(C)C3CCN(C(=O)/C=C/c4ccccc4)CC3)c(F)c2)C(=O)O1 | 2 µg/mL (≈ 4.04 µM) | 8 µg/mL (≈ 16.2 µM) | > 16 µg/mL | > 16 µg/mL | 8 µg/mL (≈ 16.2 µM) | 8 µg/mL (≈ 16.2 µM) | 4 µg/mL (≈ 8.09 µM) | 8 µg/mL (≈ 16.2 µM) | 4 µg/mL (≈ 8.09 µM) | 8 µg/mL (≈ 16.2 µM) | > 16 µg/mL | 8 µg/mL (≈ 16.2 µM) | 8 µg/mL (≈ 16.2 µM) | 4 µg/mL (≈ 8.09 µM) | 8 µg/mL (≈ 16.2 µM) |
| CC(=O)NC[C@H]1CN(c2ccc(N(C)C3CCN(C(=O)/C=C/c4ccc(O)cc4)CC3)c(F)c2)C(=O)O1 | 2 µg/mL (≈ 3.92 µM) | 8 µg/mL (≈ 15.7 µM) | 4 µg/mL (≈ 7.83 µM) | > 16 µg/mL | 8 µg/mL (≈ 15.7 µM) | > 16 µg/mL | > 16 µg/mL | 8 µg/mL (≈ 15.7 µM) | 8 µg/mL (≈ 15.7 µM) | 8 µg/mL (≈ 15.7 µM) | > 16 µg/mL | 4 µg/mL (≈ 7.83 µM) | 8 µg/mL (≈ 15.7 µM) | 8 µg/mL (≈ 15.7 µM) | 8 µg/mL (≈ 15.7 µM) |
| CC(=O)NC[C@H]1CN(c2ccc(N(C)C3CCN(C(=O)/C=C/c4ccc([N+](=O)[O-])o4)CC3)c(F)c2)C(=O)O1 | 0.5 µg/mL (≈ 0.944 µM) | 1 µg/mL (≈ 1.89 µM) | 2 µg/mL (≈ 3.78 µM) | 4 µg/mL (≈ 7.55 µM) | 1 µg/mL (≈ 1.89 µM) | 2 µg/mL (≈ 3.78 µM) | 1 µg/mL (≈ 1.89 µM) | 8 µg/mL (≈ 15.1 µM) | 1 µg/mL (≈ 1.89 µM) | 2 µg/mL (≈ 3.78 µM) | 2 µg/mL (≈ 3.78 µM) | 1 µg/mL (≈ 1.89 µM) | 0.25 µg/mL (≈ 0.472 µM) | 0.25 µg/mL (≈ 0.472 µM) | 2 µg/mL (≈ 3.78 µM) |
| CC(=O)NC[C@H]1CN(c2ccc(N(C)C3CCN(C(=O)/C=C/c4ccc([N+](=O)[O-])cc4)CC3)c(F)c2)C(=O)O1 | 4 µg/mL (≈ 7.41 µM) | 8 µg/mL (≈ 14.8 µM) | > 16 µg/mL | > 16 µg/mL | > 16 µg/mL | > 16 µg/mL | > 16 µg/mL | > 16 µg/mL | > 16 µg/mL | > 16 µg/mL | > 16 µg/mL | 8 µg/mL (≈ 14.8 µM) | > 16 µg/mL | 8 µg/mL (≈ 14.8 µM) | > 16 µg/mL |
| CC(=O)NC[C@H]1CN(c2ccc(N(C)C3CCN(C(=O)/C=C/C4CCCCC4)CC3)c(F)c2)C(=O)O1 | 8 µg/mL (≈ 16 µM) | > 16 µg/mL | > 16 µg/mL | 8 µg/mL (≈ 16 µM) | > 16 µg/mL | 8 µg/mL (≈ 16 µM) | 8 µg/mL (≈ 16 µM) | 8 µg/mL (≈ 16 µM) | 8 µg/mL (≈ 16 µM) | 8 µg/mL (≈ 16 µM) | > 16 µg/mL | 4 µg/mL (≈ 7.99 µM) | 8 µg/mL (≈ 16 µM) | 8 µg/mL (≈ 16 µM) | > 16 µg/mL |
| CC(=O)NC[C@H]1CN(c2ccc(N(C)C3CCN(C(=O)/C=C/c4c[nH]c5ccccc45)CC3)c(F)c2)C(=O)O1 | 2 µg/mL (≈ 3.75 µM) | 4 µg/mL (≈ 7.5 µM) | 8 µg/mL (≈ 15 µM) | > 16 µg/mL | 8 µg/mL (≈ 15 µM) | > 16 µg/mL | > 16 µg/mL | 8 µg/mL (≈ 15 µM) | 8 µg/mL (≈ 15 µM) | 8 µg/mL (≈ 15 µM) | > 16 µg/mL | 2 µg/mL (≈ 3.75 µM) | 8 µg/mL (≈ 15 µM) | 4 µg/mL (≈ 7.5 µM) | 8 µg/mL (≈ 15 µM) |
| CC(=O)NC[C@H]1CN(c2ccc(N(C)C3CCN(C(=O)/C=C/c4ccc(CO)o4)CC3)c(F)c2)C(=O)O1 | > 16 µg/mL | > 16 µg/mL | > 16 µg/mL | > 16 µg/mL | > 16 µg/mL | > 16 µg/mL | > 16 µg/mL | > 16 µg/mL | > 16 µg/mL | > 16 µg/mL | > 16 µg/mL | > 16 µg/mL | > 16 µg/mL | > 16 µg/mL | > 16 µg/mL |
| CC(=O)NC[C@H]1CN(c2ccc(N3CCN(C(=O)CO)CC3)c(F)c2)C(=O)O1 [EPEREZOLID] | 0.5 µg/mL (≈ 1.27 µM) | 2 µg/mL (≈ 5.07 µM) | 2 µg/mL (≈ 5.07 µM) | 2 µg/mL (≈ 5.07 µM) | 1 µg/mL (≈ 2.54 µM) | 2 µg/mL (≈ 5.07 µM) |  | 1 µg/mL (≈ 2.54 µM) |  | 2 µg/mL (≈ 5.07 µM) | > 16 µg/mL | 1 µg/mL (≈ 2.54 µM) | 0.25 µg/mL (≈ 0.634 µM) |  | 0.25 µg/mL (≈ 0.634 µM) |
| CC(=O)NC[C@H]1CN(c2ccc(N3CCOCC3)c(F)c2)C(=O)O1 [LINEZOLID] | 1 µg/mL (≈ 2.96 µM) | 2 µg/mL (≈ 5.93 µM) |  |  | 1 µg/mL (≈ 2.96 µM) |  |  |  |  | 1 µg/mL (≈ 2.96 µM) | > 16 µg/mL | 1 µg/mL (≈ 2.96 µM) |  | 1 µg/mL (≈ 2.96 µM) | 0.5 µg/mL (≈ 1.48 µM) |
| CC(=O)NC[C@H]1CN(c2ccc(N3CCN(Cc4ccc([N+](=O)[O-])o4)CC3)c(F)c2)C(=O)O1 [RANBEZOLID] | 0.25 µg/mL (≈ 0.542 µM) | 0.5 µg/mL (≈ 1.08 µM) |  | 2 µg/mL (≈ 4.33 µM) | 1 µg/mL (≈ 2.17 µM) | 1 µg/mL (≈ 2.17 µM) | 1 µg/mL (≈ 2.17 µM) | 1 µg/mL (≈ 2.17 µM) | 2 µg/mL (≈ 4.33 µM) | 1 µg/mL (≈ 2.17 µM) | > 16 µg/mL | 0.5 µg/mL (≈ 1.08 µM) | 0.25 µg/mL (≈ 0.542 µM) | 0.25 µg/mL (≈ 0.542 µM) | 2 µg/mL (≈ 4.33 µM) |
